Experimental data gathered from unrelated publications.
Lines come from different studies, so protocols differ.
RET M918T: Proto-oncogene tyrosine-protein kinase receptor Ret (RET, Homo sapiens, UniProt P07949, M918T)
RET: Proto-oncogene tyrosine-protein kinase receptor Ret (RET, Homo sapiens, UniProt P07949)
RET V804M: Proto-oncogene tyrosine-protein kinase receptor Ret (RET, Homo sapiens, UniProt P07949, V804M)
RET V804L: Proto-oncogene tyrosine-protein kinase receptor Ret (RET, Homo sapiens, UniProt P07949, V804L)

SMILES | target | test | conditions | measurement | result
O=C(NCc1ncc(C(F)(F)F)cc1Cl)c1ccc2c(c1)C1(CCS(=O)(=O)CC1)[C@H](C1CC1)N2S(=O)(=O)c1ccc(F)cc1 | RET M918T | cell-free assay, competition with immobilised ligand | 1 µM | remaining binding | 96%
O=C(Cn1cc(C=C2C(=O)NC(=O)NC2=O)c2ccccc21)Nc1ccccc1 | RET | enzyme activity, inhibitor, radiometric | 10 µM | remaining activity | 110%
COc1ncccc1-c1cnn2ccc(N3CCN(C(=O)OC(C)C)CC3)nc12 | RET | binding, competition with immobilised ligand | 1 µM | remaining binding | 100%
C#Cc1n[nH]c2c(-c3cn([C@@H](C)c4ccccc4)c(=O)[nH]c3=O)cc(F)cc12 | RET | enzyme activity, inhibitor | 0.1 µM | inhibition | 3.2%
Cn1cncc1[C@](O)(COc1ccc(C#N)cc1-c1ccc(OC(F)(F)F)cc1)c1ccc(C#N)cc1 | RET M918T | cell-free assay, competition with immobilised ligand | 1 µM | remaining binding | 95%
Cc1nn(C)cc1-c1nc2c(N3CCN(Cc4ccc(Cl)cc4)CC3)c(Cl)cnc2[nH]1 | RET V804M | binding, competition with immobilised ligand | 1 µM | remaining binding | 22%
C#Cc1n[nH]c2c(-c3cn([C@@H](C)c4ccccn4)c(=O)[nH]c3=O)cc(F)cc12 | RET V804M | enzyme activity, inhibitor | 0.1 µM | inhibition | -0.3%
N#CC1(c2ccccn2)CCN(Cc2cc(C(=O)O)c(=O)n3ccccc23)CC1 | RET V804L | cell-free assay, competition with immobilised ligand | 1 µM | remaining binding | 100%
O=c1[nH]c2ccccc2n1C1CCN(Cc2ccc(-c3[nH]c4cc5ncnc5cc4nc3-c3ccccc3)cc2)CC1 | RET | cell-free assay | 0.5 µM | remaining signal | 96.7%
Nc1ncc(-c2nc(N3CCOCC3)nc(N3CCOCC3)n2)c(C(F)F)n1 | RET V804L | binding, competition with immobilised ligand | 10 µM | remaining binding | 88%
Cn1cc(-c2cc(F)cc(N3CCn4c(cc5c4CCCC5)C3=O)c2CO)cc(Nc2ccc(N3CCN(C4COC4)CC3)cn2)c1=O | RET | enzyme activity, inhibitor | 0.1 µM | inhibition | 11%
O=C1NC(=O)N(c2ccccc2)C(=O)C1=CNc1ccc2[nH]c(=O)[nH]c2c1 | RET | enzyme activity, inhibitor, radiometric | 10 µM | remaining activity | 90.6%
